Results reported in ChEMBL document CHEMBL4177756, “Small Molecule Neuropilin-1 Antagonists Combine Antiangiogenic and Antitumor Activity with Immune Modulation through Reduction of Transforming Growth Factor Beta (TGFβ) Production in Regulatory T-Cells” (J Med Chem, 2018).

Tests used:
Neuropilin-1 = Neuropilin-1 (Homo sapiens, UniProt O14786); assay: Binding affinity to N-terminal His6-tagged recombinant human NRP1-b1 domain expressed in Escherichia coli Rosetta Gami 2 (DE3) pLysS cells by SPR method
Procedure, shortened: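 Human NRP1-b1 (residues 273–427, His6-tagged) was amine-coupled to a CM5 chip at high and low density; an unmodified spot served as reference. Runs were at 25 °C in PBS with 0.05% P20 and 3% DMSO. Compound was tested as 2-fold dilutions from 16 µM to 31 nM with 60 s injections. KD was taken from steady-state responses, DMSO-corrected; mean ± SD of the two surfaces.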

in vivo = details: mouse, iv, 2.5 mg/kg

Neuropilin-1, sequence (O14786 whole entry, the tested form may be a part): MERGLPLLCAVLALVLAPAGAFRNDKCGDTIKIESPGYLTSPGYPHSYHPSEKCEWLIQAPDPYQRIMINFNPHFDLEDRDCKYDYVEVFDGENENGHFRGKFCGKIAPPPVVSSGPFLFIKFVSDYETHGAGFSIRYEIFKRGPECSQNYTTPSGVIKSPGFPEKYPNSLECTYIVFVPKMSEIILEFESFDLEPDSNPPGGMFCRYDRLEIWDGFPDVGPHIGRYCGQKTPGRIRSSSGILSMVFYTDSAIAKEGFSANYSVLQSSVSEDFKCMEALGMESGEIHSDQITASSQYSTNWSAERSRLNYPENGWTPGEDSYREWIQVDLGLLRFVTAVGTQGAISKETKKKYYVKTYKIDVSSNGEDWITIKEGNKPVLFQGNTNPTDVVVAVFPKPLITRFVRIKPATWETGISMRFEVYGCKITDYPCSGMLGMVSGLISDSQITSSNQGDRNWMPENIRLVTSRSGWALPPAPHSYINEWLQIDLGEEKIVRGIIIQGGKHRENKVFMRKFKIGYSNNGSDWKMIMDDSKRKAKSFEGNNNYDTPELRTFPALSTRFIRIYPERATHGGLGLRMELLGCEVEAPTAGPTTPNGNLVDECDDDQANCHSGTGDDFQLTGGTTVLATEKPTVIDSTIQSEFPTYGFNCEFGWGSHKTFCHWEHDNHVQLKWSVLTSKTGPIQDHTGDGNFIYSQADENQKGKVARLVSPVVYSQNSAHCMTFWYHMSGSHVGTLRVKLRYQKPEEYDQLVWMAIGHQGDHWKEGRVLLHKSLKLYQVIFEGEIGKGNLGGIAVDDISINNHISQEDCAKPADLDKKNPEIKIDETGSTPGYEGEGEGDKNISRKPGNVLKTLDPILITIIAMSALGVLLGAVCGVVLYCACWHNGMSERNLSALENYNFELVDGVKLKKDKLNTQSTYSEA

Row | Structure (SMILES) | Kd (Neuropilin-1) | half-life (in vivo)
1 | N=C(N)NCCC[C@H](NC(=O)c1sccc1NS(=O)(=O)c1cc(-c2cccc(CN3CCOCC3)c2)cc2c1OCC2)C(=O)O | 3.76 µM | –
2 | N=C(N)NCCC[C@H](NC(=O)c1sccc1NS(=O)(=O)c1cc(-c2cccc(CN)c2)cc2c1OCC2)C(=O)O | 2.44 µM | –
3 | N=C(N)NCCC[C@H](NC(=O)c1sccc1NS(=O)(=O)c1cc(-c2ccccc2)cc2c1OCC2)C(=O)O | 14.4 µM | –
4 | N=C(N)NCCC[C@H](NC(=O)c1sccc1NS(=O)(=O)c1cc(-c2ccccc2CN2CCCCC2)cc2c1OCC2)C(=O)O | 2.28 µM | –
5 | N=C(N)NCCC[C@H](NC(=O)c1sccc1NS(=O)(=O)c1cc(-c2ccc3c(c2)CNC3)cc2c1OCC2)C(=O)O | 2.17 µM | –
6 | N=C(N)NCCC[C@H](NC(=O)c1sccc1NS(=O)(=O)c1cc(-c2ccccc2CN2CCC(N3CCOCC3)CC2)cc2c1OCC2)C(=O)O | 1.5 µM | –
7 | CNC(=O)C1CCN(Cc2cccc(-c3cc4c(c(S(=O)(=O)Nc5ccsc5C(=O)N[C@@H](CCCNC(=N)N)C(=O)O)c3)OCC4)c2)CC1 | 1.33 µM | –
8 | N#CCC1CCN(Cc2cccc(-c3cc4c(c(S(=O)(=O)Nc5ccsc5C(=O)N[C@@H](CCCNC(=N)N)C(=O)O)c3)OCC4)c2)CC1 | 1.41 µM | –
9 | N#CCC1CCN(Cc2ccccc2-c2cc3c(c(S(=O)(=O)Nc4ccsc4C(=O)N[C@@H](CCCNC(=N)N)C(=O)O)c2)OCC3)CC1 | 1.86 µM | –
10 | N=C(N)NCCC[C@H](NC(=O)c1sccc1NS(=O)(=O)c1cccc2nsnc12)C(=O)O | – | 30 min
